Measurements from ChEMBL document CHEMBL4428077, “Synthesis and Biological Evaluation of N-((1-(4-(Sulfonyl)piperazin-1-yl)cycloalkyl)methyl)benzamide Inhibitors of Glycine Transporter-1” (J Med Chem, 2016).
Each block holds one compound with its values, some of them ahead of it.

Key:
Rattus norvegicus [1] = assay: In vivo inhibition of glycine transporter-1 in Sprague-Dawley rat assessed as CSF glycine level at 30 mg/kg, po measured 2 hrs post dose by LC-MS/MS analysis relative to control; format: functional; design: scale not given: the % may be the effect or the level left
Method in brief: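 Drug-naive Sprague-Dawley rats, n = 5 per group, given acute oral doses of 0.4-160.9 μmol/kg (0.3-100 mg/kg). Vehicle was Solutol 5% in 20% Captisol / 25 mM PBS, pH 2. Killed 2 h post-dose. CSF glycine was quantified by LC-MS/MS with a deuterated-glycine standard and expressed as % vehicle control, mean ± SEM. Two-way ANOVA with Tukey test.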

[2] = Drug level in Sprague-Dawley rat CSF at 30 mg/kg, po measured 2 hrs post dose by LC-MS/MS analysis; format: ADME, organism-based, Cerebrospinal fluid; details: read-out: Drug uptake
Method in brief: (§1)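 Drug-naive Sprague−Dawley rats (n = 4−5/group) were dosed orally once in 5% Solutol plus 20% Captisol in 25 mM PBS, pH 2, and euthanized 2 h later by CO₂. CSF was drawn from the cisterna magna. Drug was measured in CSF, brain and plasma; data as mean ± SEM.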

[3] = Drug level in Sprague-Dawley rat brain at 30 mg/kg, po measured 2 hrs post dose by LC-MS/MS analysis; format: ADME, organism-based; details: read-out: Drug uptake; method in brief: as §1
[4] = Drug level in Sprague-Dawley rat brain at 1 mg/kg, po qd for 5 days measured 2 hrs post last dose by LC-MS/MS analysis; format: ADME, organism-based; details: read-out: Drug uptake
Method in brief: (§2)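 Drug-naive Sprague−Dawley rats (n = 5/group) were dosed orally once daily for 5 days in 5% Solutol plus 20% Captisol in 25 mM PBS, pH 2, and sacrificed 2 h after the last dose. Drug was measured in CSF, brain and plasma; mean ± SEM.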

[5] = Drug level in Sprague-Dawley rat brain at 10 mg/kg, po qd for 5 days measured 2 hrs post last dose by LC-MS/MS analysis; format: ADME, organism-based; details: read-out: Drug uptake; method in brief: as §2
[6] = Drug level in Sprague-Dawley rat plasma at 10 mg/kg, po qd for 5 days measured 2 hrs post last dose by LC-MS/MS analysis; format: ADME, organism-based; method in brief: as §2
[7] = Toxicity in Sprague-Dawley rat assessed as gross behavioral abnormality at 1 to 10 mg/kg, po qd for 5 days; format: organism-based; details: in vivo, 120 h
Method in brief: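 Drug-naive Sprague–Dawley rats (n = 5/group) were dosed orally once daily for 5 days at 1.6, 4.8 or 16.1 μmol/kg in 5% Solutol/20% Captisol in 25 mM PBS, pH 2.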

[8] = Intrinsic clearance in human; format: ADME
Cytochrome P450 2C9 = Cytochrome P450 2C9 (Homo sapiens, UniProt P11712); assay: Inhibition of CYP2C9 (unknown origin); format: ADME
Cytochrome P450 2D6 = Cytochrome P450 2D6 (Homo sapiens, UniProt P10635); assay: Inhibition of CYP2D6 (unknown origin); format: ADME
[9] = biological target: Voltage-gated inwardly rectifying potassium channel KCNH2 (Homo sapiens, UniProt Q12809); assay: Inhibition of human ERG channel expressed in HEK293 cells by patch clamp assay; format: cell-based
Method in brief: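 PatchXpress patch-clamp on HEK293 cells stably expressing hERG. Five-point concentration-response, n = 3.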

[10] = Apparent permeability from apical to basolateral side in human Caco2 cells; format: ADME, cell-based; details: Caco-2
Method in brief: (§3)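 Caco-2 monolayer permeability measured in both the A-to-B and B-to-A directions and reported as P_app (×10⁻⁶ cm/s).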

[11] = Apparent permeability from basolateral to apical side in human Caco2 cells; format: ADME, cell-based; details: Caco-2; method in brief: as §3
[12] = Efflux ratio of apparent permeability in human Caco2 cells; format: ADME, cell-based; details: Caco-2
[13] = Total clearance in cynomolgus monkey at 1 mg/kg, iv or 5 mg/kg, po measured up to 12 or 24 hrs post dose by LC-MS/MS analysis; format: ADME, organism-based, Macaca fascicularis; details: in vivo
Method in brief: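 Three female cynomolgus monkeys per group, single dose: IV 1.5 μmol/kg in 5% DMSO/10% Solutol in saline, pH 6.5 (2 mL/kg), or PO 7.8 μmol/kg in 5% Solutol in 20% Captisol, 25 mM PBS, pH 2 (5 mL/kg). Parameters come from plasma concentration–time data; mean ± SD.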

[14] = Tmax in Sprague-Dawley rat plasma at 10 mg/kg, po administered as single dose by LC-MS/MS analysis; format: ADME, organism-based
Method in brief: (§4)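 Groups of three drug-naive adult male Sprague–Dawley rats, single dose: IV 3.1 μmol/kg in 5% DMSO/10% Solutol in saline (5 mL/kg), or PO 15.7 μmol/kg in 5% Solutol/10% Captisol in 25 mM PBS adjusted to pH 2 with HCl. Plasma concentration–time data give the parameters; mean ± SD.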

[15] = Volume of distribution at steady state in Sprague-Dawley rat at 10 mg/kg, po or 2 mg/kg, iv administered as single dose measured up to 24 hrs post dose by LC-MS/MS analysis; format: ADME, organism-based; details: in vivo, read-out: Vdss; method in brief: as §4
[16] = Drug level in cynomolgus monkey plasma at 3 mg/kg, po measured at 4 hrs post dose by LC-MS/MS analysis; format: ADME, organism-based, Macaca fascicularis
[17] = Drug level in cynomolgus monkey plasma at 10 mg/kg, po measured at 2 hrs post dose by LC-MS/MS analysis; format: ADME, organism-based, Macaca fascicularis
Method in brief: (§5)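 Cynomolgus monkeys (n = 3/group) fitted with subcutaneous CSF ports were dosed orally at 0.4−15.7 μmol/kg in 5% Solutol plus 20% Captisol in 25 mM PBS, pH 2. CSF (about 0.30 mL) and blood were sampled predose and at 0.5, 1, 2, 3, 4, 8, 12 and 24 h. Quantitation limit 1.0 ng/mL; mean ± SD.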

[18] = Drug level in cynomolgus monkey plasma at 10 mg/kg, po measured at 3 hrs post dose by LC-MS/MS analysis; format: ADME, organism-based, Macaca fascicularis
[19] = Drug level in cynomolgus monkey plasma at 10 mg/kg, po measured at 4 hrs post dose by LC-MS/MS analysis; format: ADME, organism-based, Macaca fascicularis
[20] = Drug level in cynomolgus monkey plasma at 10 mg/kg, po measured at 24 hrs post dose by LC-MS/MS analysis; format: ADME, organism-based, Macaca fascicularis
[21] = Drug level in cynomolgus monkey CSF at 10 mg/kg, po measured at 3 hrs post dose by LC-MS/MS analysis; format: ADME, organism-based, Macaca fascicularis, Cerebrospinal fluid; details: read-out: Drug uptake; method in brief: as §5
[22] = Toxicity in cynomolgus monkey assessed as gross behavioral abnormality at 0.3 to 10 mg/kg, po measured up to 24 hrs post dose; format: organism-based, Macaca fascicularis; details: in vivo
Method in brief: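 Cynomolgus monkeys (n = 3/group) received an oral dose of 0.4, 1.5, 4.7 or 15.7 μmol/kg in 5% Solutol/20% Captisol in 25 mM PBS, pH 2. CSF was drawn via subcutaneous ports and blood sampled predose and at 0.5–24 h.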

Rattus norvegicus [23] = assay: In vivo inhibition of glycine transporter-1 in Sprague-Dawley rat assessed as increase in medial prefrontal cortex glycine level at 3 to 10 mg/kg, po administered through oral gavage measured after 80 to 300 mins by LC-MS/MS analysis relative to control; format: functional; design: scale not given: the % may be the effect or the level left
Method in brief: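 Freely moving drug-naive adult male Sprague-Dawley rats, n = 5-6 per group, given 1.5, 4.7 or 15.7 μmol/kg by oral gavage at t = 0. Vehicle was 5% Solutol / 20% Captisol in 25 mM PBS, pH 2. mPFC dialysate was sampled over 5 h and analysed by HPLC-MS/MS. Values were normalized to basal levels (t = -80 to 0 min). Two-way repeated-measures ANOVA with Student-Newman-Keuls test.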

Cytochrome P450 2D6, sequence (P10635 whole entry): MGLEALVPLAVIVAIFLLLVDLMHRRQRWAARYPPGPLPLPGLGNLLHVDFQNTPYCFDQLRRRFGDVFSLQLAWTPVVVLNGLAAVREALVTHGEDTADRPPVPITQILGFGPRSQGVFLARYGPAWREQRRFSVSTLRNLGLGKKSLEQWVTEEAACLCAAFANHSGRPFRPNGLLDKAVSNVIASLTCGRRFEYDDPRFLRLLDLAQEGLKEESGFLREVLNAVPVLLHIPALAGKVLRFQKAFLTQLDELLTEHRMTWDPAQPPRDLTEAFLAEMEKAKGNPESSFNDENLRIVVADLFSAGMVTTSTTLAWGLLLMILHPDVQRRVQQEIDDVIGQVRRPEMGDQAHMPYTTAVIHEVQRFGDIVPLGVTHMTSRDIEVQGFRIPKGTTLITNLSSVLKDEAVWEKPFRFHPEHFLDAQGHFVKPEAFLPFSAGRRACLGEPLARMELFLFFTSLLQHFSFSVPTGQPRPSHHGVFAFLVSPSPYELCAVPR
Voltage-gated inwardly rectifying potassium channel KCNH2, sequence (Q12809 whole entry): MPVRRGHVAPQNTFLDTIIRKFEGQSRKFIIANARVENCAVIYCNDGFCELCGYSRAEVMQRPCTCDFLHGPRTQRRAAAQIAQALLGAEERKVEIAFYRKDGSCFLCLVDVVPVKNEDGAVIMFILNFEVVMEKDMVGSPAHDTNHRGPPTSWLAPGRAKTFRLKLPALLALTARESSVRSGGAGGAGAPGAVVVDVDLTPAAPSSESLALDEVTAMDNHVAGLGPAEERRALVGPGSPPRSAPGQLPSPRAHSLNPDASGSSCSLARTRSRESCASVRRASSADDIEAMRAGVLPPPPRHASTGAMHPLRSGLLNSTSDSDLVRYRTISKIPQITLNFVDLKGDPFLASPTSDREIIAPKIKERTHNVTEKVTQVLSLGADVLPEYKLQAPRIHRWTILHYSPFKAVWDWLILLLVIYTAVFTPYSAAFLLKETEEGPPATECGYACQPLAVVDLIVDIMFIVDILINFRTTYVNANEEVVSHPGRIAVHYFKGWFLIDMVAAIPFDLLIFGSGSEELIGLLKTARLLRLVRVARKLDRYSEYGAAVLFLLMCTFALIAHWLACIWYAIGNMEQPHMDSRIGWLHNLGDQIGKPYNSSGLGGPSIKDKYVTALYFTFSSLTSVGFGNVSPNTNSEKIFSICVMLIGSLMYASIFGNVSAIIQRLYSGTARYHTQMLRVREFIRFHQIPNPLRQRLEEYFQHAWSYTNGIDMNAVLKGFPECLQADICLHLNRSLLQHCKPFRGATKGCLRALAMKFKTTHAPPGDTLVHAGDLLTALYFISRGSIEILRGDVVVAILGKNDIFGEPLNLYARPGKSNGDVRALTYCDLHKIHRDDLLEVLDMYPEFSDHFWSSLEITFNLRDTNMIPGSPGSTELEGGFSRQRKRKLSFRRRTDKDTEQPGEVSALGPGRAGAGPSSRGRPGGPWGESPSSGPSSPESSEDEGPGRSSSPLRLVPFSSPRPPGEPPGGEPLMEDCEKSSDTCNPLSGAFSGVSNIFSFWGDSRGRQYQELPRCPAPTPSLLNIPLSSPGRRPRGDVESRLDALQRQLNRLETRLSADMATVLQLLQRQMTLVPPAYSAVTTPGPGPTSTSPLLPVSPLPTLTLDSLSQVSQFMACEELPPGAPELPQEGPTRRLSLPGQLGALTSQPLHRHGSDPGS
Cytochrome P450 2C9, sequence (P11712 whole entry): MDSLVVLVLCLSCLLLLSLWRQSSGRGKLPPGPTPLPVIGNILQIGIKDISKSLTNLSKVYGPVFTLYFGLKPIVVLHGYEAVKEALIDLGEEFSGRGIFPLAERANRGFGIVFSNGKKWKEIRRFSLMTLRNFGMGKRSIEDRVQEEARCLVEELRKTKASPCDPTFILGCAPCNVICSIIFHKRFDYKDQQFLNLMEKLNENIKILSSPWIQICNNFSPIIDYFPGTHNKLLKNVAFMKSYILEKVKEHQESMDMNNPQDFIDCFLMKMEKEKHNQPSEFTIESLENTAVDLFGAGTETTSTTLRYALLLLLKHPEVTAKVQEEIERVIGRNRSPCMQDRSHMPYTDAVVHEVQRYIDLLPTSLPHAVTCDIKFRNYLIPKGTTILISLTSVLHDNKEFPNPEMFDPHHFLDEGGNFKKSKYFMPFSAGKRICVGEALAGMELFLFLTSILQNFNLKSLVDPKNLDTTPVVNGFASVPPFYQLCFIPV

concentration at 2 h [2]: 8.3 nM | concentration at 2 h [3]: 66.8 nM | concentration at 2 h [4]: 21 nM | concentration at 2 h [5]: 69.4 nM | concentration at 2 h [6]: 237 nM
SMILES: Cl.Cn1cc(S(=O)(=O)N2CCN(C3(CNC(=O)c4ccc(C(F)(F)F)cc4Cl)CCC(F)(F)CC3)CC2)nn1
Activity (Rattus norvegicus [1]): 317.2% | Activity [7]: Non-Toxic

CL [8]: 4 microL/ml/min | IC50 (Cytochrome P450 2C9): > 7.2 µM | IC50 (Cytochrome P450 2D6): > 7.2 µM | Papp A→B [10]: 23.9 ×10⁻⁶ cm/s | Papp B→A [11]: 47.4 ×10⁻⁶ cm/s | efflux ratio [12]: 2 | clearance [13]: 24.9 mL/min/kg | Tmax [14]: 2.67 h | Vd [15]: 1.75 L/kg | concentration at 4 h [16]: 3.7 ng/mL | concentration at 2 h [17]: 222 ng/mL | concentration at 3 h [18]: 205 ng/mL | concentration at 4 h [19]: 224 ng/mL | concentration at 24 h [20]: 10.3 ng/mL | concentration at 3 h [21]: 11.3 ng/mL
SMILES: CC(NC(=O)c1ccc(C(F)(F)F)cc1Cl)C1(N2CCN(S(=O)(=O)c3cn(C)nn3)CC2)CCC(F)(F)CC1.Cl (single isomer, unassigned; (+))
IC50 [9]: 20.2 µM | Activity [22]: Non-Toxic | Activity (Rattus norvegicus [23]): >150%
